Measured values: ChEMBL document CHEMBL1141146, “Androsterone 3alpha-ether-3beta-substituted and androsterone 3beta-substituted derivatives as inhibitors of type 3 17beta-hydroxysteroid dehydrogenase: chemical synthesis and structure-activity relationship” (J Med Chem, 2005)
pIC50: −log10 of the molar value.

Tests used:
[1] = target: T1, 17-beta-hydroxysteroid dehydrogenase type 3 (Homo sapiens) (UniProt P37058); assay: Inhibition of type-3 17 beta-hydroxysteroid dehydrogenase expressed in HEK293 cells at 3 uM 37 degree C pH 7.4; type: cell-based
T1 sequence (whole entry): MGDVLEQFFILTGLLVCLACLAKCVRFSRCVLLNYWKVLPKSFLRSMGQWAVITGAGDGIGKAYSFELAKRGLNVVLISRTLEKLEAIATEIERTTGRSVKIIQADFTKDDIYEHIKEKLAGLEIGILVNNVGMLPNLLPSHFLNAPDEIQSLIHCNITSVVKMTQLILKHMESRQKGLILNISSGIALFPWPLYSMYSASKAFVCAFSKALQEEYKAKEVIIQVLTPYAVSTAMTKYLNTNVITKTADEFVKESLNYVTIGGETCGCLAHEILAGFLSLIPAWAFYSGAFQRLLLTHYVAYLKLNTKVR
In short: (§1)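 Human type 3 17β-HSD was transfected into HEK-293 cells by calcium phosphate. The cells were sonicated in 50 mM Na phosphate pH 7.4 with 20% glycerol and 1 mM EDTA. The 100000g microsomal pellet served as enzyme. The reaction ran at 37 °C in the same buffer with 2 mM NADPH and 0.1 μM [14C]-Δ4-dione, reading conversion to testosterone. Percent inhibition was taken at 0.3 or 3 μM inhibitor.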

[2] = target: T1, 17-beta-hydroxysteroid dehydrogenase type 3 (Homo sapiens); assay: Inhibition of type-3 17 beta-hydroxysteroid dehydrogenase expressed in HEK293 cells at 0.3 uM 37 degree C pH 7.4; type: cell-based; in short: as §1
[3] = target: T1, 17-beta-hydroxysteroid dehydrogenase type 3 (Homo sapiens); assay: Inhibition of type-3 17 beta-hydroxysteroid dehydrogenase expressed in HEK293 cells at 3 uM 37 degree C in pH 7.4; type: cell-based; in short: as §1
[4] = target: T2, 17-beta-hydroxysteroid dehydrogenase type 3 (Homo sapiens, UniProt P37058); assay: Inhibition of type-3 17 beta-hydroxysteroid dehydrogenase expressed in HEK293 cells at 37 degree C pH7.4; type: cell-based
T2 sequence (P37058 whole entry): T1 sequence (whole entry)
In short: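 HEK-293 cells were transfected with human type 3 17β-HSD, and their 100000g microsomes served as enzyme. Incubation was at 37 °C in 50 mM Na phosphate pH 7.4 with 20% glycerol, 1 mM EDTA, 2 mM NADPH and 0.1 μM [14C]-Δ4-dione. Several inhibitor concentrations were tested. Percent transformation to testosterone was plotted against inhibitor concentration, and IC50 was computed from the curve.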

[5] = target: T1, 17-beta-hydroxysteroid dehydrogenase type 3 (Homo sapiens); details: HEK293, 0.3 uM

Row | Structure (SMILES) | inhibition [1] | inhibition [2] | inhibition [3] | pIC50 [4] | inhibition [5]
1 | C[C@]12CC[C@@](O)(CCCO)CC1CC[C@@H]1[C@@H]2CC[C@]2(C)C(=O)CC[C@@H]12 (stereo not given in full) | 17% | 2% | – | – | –
2 | C[C@]1(O)CC[C@@]2(C)C(CC[C@@H]3[C@@H]2CC[C@]2(C)C(=O)CC[C@@H]32)C1 (stereo not given in full) | 16% | 9% | – | – | –
3 | C[C@]12CCC3(CCCO3)CC1CC[C@@H]1[C@@H]2CC[C@]2(C)C(=O)CC[C@@H]12 (stereo not given in full) | 94% | 3% | – | – | –
4 | C[C@]12CC[C@H](O)CC1CC[C@@H]1[C@@H]2CC[C@]2(C)C(=O)CC[C@@H]12 (stereo not given in full) | 18% | 1% | – | – | –
5 | CCO[C@@H]1CC[C@@]2(C)C(CC[C@@H]3[C@@H]2CC[C@]2(C)C(=O)CC[C@@H]32)C1 (stereo not given in full) | 95% | 69% | – | – | –
6 | C[C@]12CC[C@@]3(CCC(=O)O3)CC1CC[C@@H]1[C@@H]2CC[C@]2(C)C(=O)CC[C@@H]12 (stereo not given in full) | 53% | 9% | – | – | –
7 | CC(O)CO[C@@H]1CC[C@@]2(C)C(CC[C@@H]3[C@@H]2CC[C@]2(C)C(=O)CC[C@@H]32)C1 (stereo not given in full) | 89% | 40% | – | – | –
8 | C[C@]12CC[C@@](O)(c3ccccc3)CC1CC[C@@H]1[C@@H]2CC[C@]2(C)C(=O)CC[C@@H]12 (stereo not given in full) | 39% | 7% | – | – | –
9 | C[C@]12CC[C@](O)(CCCc3ccccc3)CC1CC[C@@H]1[C@@H]2CC[C@]2(C)C(=O)CC[C@@H]12 (stereo not given in full) | – | 93% | 97% | – | –
10 | CCC[C@]1(O)CC[C@@]2(C)C(CC[C@@H]3[C@@H]2CC[C@]2(C)C(=O)CC[C@@H]32)C1 (stereo not given in full) | 33% | 9% | – | – | –
11 | C=CC[C@]1(O)CC[C@@]2(C)C(CC[C@@H]3[C@@H]2CC[C@]2(C)C(=O)CC[C@@H]32)C1 (stereo not given in full) | 36% | 14% | – | – | –
12 | CO[C@]1(CCC2CCCCC2)CC[C@@]2(C)C(CC[C@@H]3[C@@H]2CC[C@]2(C)C(=O)CC[C@@H]32)C1 (stereo not given in full) | 88% | 80% | – | 6.45 | –
13 | CCCCCCO[C@@H]1CC[C@@]2(C)C(CC[C@@H]3[C@@H]2CC[C@]2(C)C(=O)CC[C@@H]32)C1 (stereo not given in full) | 92% | 45% | – | – | –
14 | CCO[C@]1(Cc2ccccc2)CC[C@@]2(C)C(CC[C@@H]3[C@@H]2CC[C@]2(C)C(=O)CC[C@@H]32)C1 (stereo not given in full) | 92% | 80% | – | 6.45 | –
15 | CC(C)(C)[C@@]1(O)CC[C@@]2(C)C(CC[C@@H]3[C@@H]2CC[C@]2(C)C(=O)CC[C@@H]32)C1 (stereo not given in full) | 93% | – | – | 6.85 | 89%
16 | CCCO[C@@H]1CC[C@@]2(C)C(CC[C@@H]3[C@@H]2CC[C@]2(C)C(=O)CC[C@@H]32)C1 (stereo not given in full) | 93% | 49% | – | – | –

Row | Structure (SMILES) | inhibition [1] | inhibition [2] | inhibition [3] | pIC50 [4] | inhibition [5]
17 | C[C@]12CC[C@](O)(CCCO)CC1CC[C@@H]1[C@@H]2CC[C@]2(C)C(=O)CC[C@@H]12 (stereo not given in full) | 74% | 17% | – | – | –
18 | C[C@]12CC[C@@H](OCCCO)CC1CC[C@@H]1[C@@H]2CC[C@]2(C)C(=O)CC[C@@H]12 (stereo not given in full) | 86% | 38% | – | – | –
19 | C=C[C@@]1(O)CC[C@@]2(C)C(CC[C@@H]3[C@@H]2CC[C@]2(C)C(=O)CC[C@@H]32)C1 (stereo not given in full) | 94% | 77% | – | – | –
20 | CCCC[C@@]1(O)CC[C@@]2(C)C(CC[C@@H]3[C@@H]2CC[C@]2(C)C(=O)CC[C@@H]32)C1 (stereo not given in full) | 92% | 88% | – | 6.94 | –
21 | CO[C@@H]1CC[C@@]2(C)C(CC[C@@H]3[C@@H]2CC[C@]2(C)C(=O)CC[C@@H]32)C1 (stereo not given in full) | 94% | 83% | – | – | –
22 | C=CCO[C@@H]1CC[C@@]2(C)C(CC[C@@H]3[C@@H]2CC[C@]2(C)C(=O)CC[C@@H]32)C1 (stereo not given in full) | 95% | 73% | – | – | –
23 | C=CC[C@@]1(O)CC[C@@]2(C)C(CC[C@@H]3[C@@H]2CC[C@]2(C)C(=O)CC[C@@H]32)C1 (stereo not given in full) | 76% | 31% | – | – | –
24 | C[C@]12CC[C@@H](OCCCBr)CC1CC[C@@H]1[C@@H]2CC[C@]2(C)C(=O)CC[C@@H]12 (stereo not given in full) | 93% | 56% | – | – | –
25 | CCCO[C@]1(Cc2ccccc2)CC[C@@]2(C)C(CC[C@@H]3[C@@H]2CC[C@]2(C)C(=O)CC[C@@H]32)C1 (stereo not given in full) | 87% | 60% | – | – | –
26 | C[C@]12CC[C@]3(CCC(=O)O3)CC1CC[C@@H]1[C@@H]2CC[C@]2(C)C(=O)CC[C@@H]12 (stereo not given in full) | 93% | 50% | – | – | –
27 | CCCCCCCCCCCC[C@@]1(O)CC[C@@]2(C)C(CC[C@@H]3[C@@H]2CC[C@]2(C)C(=O)CC[C@@H]32)C1 (stereo not given in full) | 77% | 50% | – | – | –
28 | C[C@]12CC[C@@H](OCCC(=O)O)CC1CC[C@@H]1[C@@H]2CC[C@]2(C)C(=O)CC[C@@H]12 (stereo not given in full) | 48% | 7% | – | – | –
29 | CCCCCCO[C@]1(Cc2ccccc2)CC[C@@]2(C)C(CC[C@@H]3[C@@H]2CC[C@]2(C)C(=O)CC[C@@H]32)C1 (stereo not given in full) | 28% | 24% | – | – | –
30 | CO[C@]1(Cc2ccccc2)CC[C@@]2(C)C(CC[C@@H]3[C@@H]2CC[C@]2(C)C(=O)CC[C@@H]32)C1 (stereo not given in full) | 93% | 91% | – | 6.81 | –
31 | C[C@]12CC[C@@](O)(Cc3ccccc3)CC1CC[C@@H]1[C@@H]2CC[C@]2(C)C(=O)CC[C@@H]12 (stereo not given in full) | 39% | 10% | – | – | –
32 | CO[C@]1(CCc2ccccc2)CC[C@@]2(C)C(CC[C@@H]3[C@@H]2CC[C@]2(C)C(=O)CC[C@@H]32)C1 (stereo not given in full) | 95% | 61% | – | 7.14 | –
